Source: PubChem BioAssay (Johns Hopkins Ion Channel Center)
KCNK9 block: inhibitors of human KCNK9 two-pore domain potassium channel; B-score at 10 µM; 310,000 compounds, 1.2% hits; HEK293 KCNK9, FluxOR thallium flux fluorescence; active compounds read low; AID 488922;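 active means ratio B-score over 3 SD below the library mean, with starting fluorescence within 5 SD of its mean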;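 further: negative B-score means less thallium flux so channel inhibition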
KCNQ1 pot: potentiates or activates the human KCNQ1 potassium channel; CHO-K1 KCNQ1, thallium flux FluxOR fluorescence; active compounds read high; AID 2648; P51787; B-score at 10 µM; 310,000 compounds, 0.35% hits;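 active means fluorescence ratio B-score, a plate-corrected score, at least three library SD, with initial intensity B-score within 5 SD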
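assay system = KCNQ1-transfected CHO-K1 cells | medium = assay buffer with matched DMSO | probe or stimulus = depolarizing K+/Tl+ stimulus, K2SO4 and Tl2SO4 each 12.5 mM in 5x stock | dosing = single dose | incubation = dye 90 min, compound 20 min, room temperature | detection = kinetic FluxOR fluorescence, 10 s baseline plus 110 s post-stimulus | evaluation = ratio B score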
KCNQ1 block: inhibitors of human KCNQ1 potassium channel | P51787 | CHO-K1 KCNQ1, FluxOR thallium flux fluorescence; active compounds read high | B-score at 10 µM | 310,000 compounds, 1.3% hits;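 active means compounds whose thallium flux B-score, printed positive for inhibition, exceeds three library SD while starting fluorescence stays within three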;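 further: channel opened by potassium depolarization with thallium stimulus after 20 min compound exposure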
hERG protect: shields human hERG channel from block by proarrhythmic agents; Q12809; CHO-hERG, FluxOR thallium flux, dofetilide IC70 present; activation (rescue from dofetilide block), less the hit threshold, % at 10 µM; 310,000 compounds, 0.51% hits; AID 1511;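 active means activation above the mean of controls blocked by dofetilide plus 5 SD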;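 further: thallium influx through hERG after potassium depolarization seen as dye fluorescence rise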
KCNK3 block: human KCNK3 channel inhibition, primary screen; O14649; CHO-KCNK3 thallium flux, FluxOR fluorescence; active compounds read low; B-score at 10 µM; 340,000 compounds, 0.84% hits; AID 602410;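 active means B-score under library mean minus 4 SD, starting fluorescence ratio at most library mean plus 5 SD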;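 further: more negative B-score means stronger inhibition of thallium flux through KCNK3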
Target sequence (O14649 whole entry, looked up): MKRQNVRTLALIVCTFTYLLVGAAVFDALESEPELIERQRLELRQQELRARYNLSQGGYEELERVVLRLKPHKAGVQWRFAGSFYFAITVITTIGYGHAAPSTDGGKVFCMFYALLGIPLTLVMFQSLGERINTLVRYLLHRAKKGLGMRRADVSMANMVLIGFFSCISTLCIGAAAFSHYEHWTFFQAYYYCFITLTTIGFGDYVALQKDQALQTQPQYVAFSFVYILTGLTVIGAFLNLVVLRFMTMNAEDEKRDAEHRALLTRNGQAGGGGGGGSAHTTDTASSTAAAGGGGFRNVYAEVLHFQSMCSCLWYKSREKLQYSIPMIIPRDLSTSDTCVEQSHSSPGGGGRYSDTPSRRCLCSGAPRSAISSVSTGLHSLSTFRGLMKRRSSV
KCNK9 inh conf: human KCNK9 inhibitor confirmation; shares compounds with KCNK9 block; HEK293 KCNK9 cells, FluxOR thallium flux fluorescence; inhibition, % at 10 µM; 4,900 compounds, 43% hits;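 active means thallium signal inhibited by more than 5 SD of the compound-free buffer control wells, on both duplicate plates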;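 further: 0% = assay buffer control wells without compound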
Kir21 sel: tests whether KCNK9 modulators also affect mouse Kir2.1; shares compounds with KCNK9 block; Kir2.1 cells, FluxOR thallium flux fluorescence; inhibition, % at 10 µM; 4,900 compounds, 4% hits;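 active means thallium signal drop more than 5 SD beyond the mean of the no-compound control wells, seen in both duplicate plates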;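 further: signal is fluorescence rise after thallium addition divided by baseline fluorescence; plate controls were assay buffer only for no effect and full block by chlorpromazine control for full effect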
KCNK9 uninduced: non-induced cell nonspecific activity of KCNK9 modulators | 4,900 compounds, 40% hits | non-induced KCNK9-HEK293, FluxOR thallium flux | inhibition, % at 10 µM | shares compounds with KCNK9 block | AID 492997;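 active means thallium signal drop beyond 5 SD of the untreated control mean, on both duplicate plates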;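 further: plate controls were buffer only IC0 wells for no effect and SID17386958 at its maximal inhibitory level for full effect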
An asterisk follows results filed as active; i = inactive; . = no result given. Hits are enriched below; roughly 3.1% of the tested compounds scored in any of these assays.

SMILES	KCNK9 block	KCNQ1 pot	KCNQ1 block	hERG protect	KCNK3 block	KCNK9 inh conf	Kir21 sel	KCNK9 uninduced
CCc1noc(C)c1C(=O)N1CCOCC1	i	i	i	-11.4	i	.	.	.
CCOC(=O)c1cc2occc2n1Cc1ccc(F)cc1	-8.28*	i	i	-7.8	i	i	i	30.0%*
COc1ccc(OC)c(/C=N/c2c(-c3ccc(O)c(OC)c3)nc3ccccn23)c1	-13.7*	i	i	-5.9	i	i	i	i
Cc1nc(N2CCOCC2)c2c(C)c(C(=O)Nc3ccccc3C(F)(F)F)sc2n1	i	i	i	-11.6	i	.	.	.
O=C(COc1ccccc1/C=C1\SC(=O)NC1=O)Nc1ccc(F)cc1	i	i	i	-0.8	i	.	.	.
COc1ccc(NC(=O)CN2C(=O)NC(c3ccccc3)(c3ccccc3)C2=O)cc1OC	-16.2*	i	i	-2.0	i	i	i	i
Cc1ccc(Nc2nc(Cl)nc(NC(C)(C)C)n2)cc1	i	i	i	-7.1	i	.	.	.
Cc1n[nH]c(C)c1Sc1ccccc1N	i	i	i	2.5	i	.	.	.
OCC1(Cc2cccc(Cl)c2)CCCN(Cc2sc(N3CCCC3)nc2Cl)C1 (configuration not stated)	i	i	i	-11.7	i	i	i	i
Cc1cccc(N2CCN(C(=O)COc3ccc4ccc(=O)oc4c3)CC2)c1C	i	i	i	-9.1	i	.	.	.
CCC/C(=N/Nc1ccc(Cl)cc1)c1cnnc(-c2ccccc2)n1	i	i	i	-11.5	.	.	.	.
Fc1ccc(Cn2c(SCc3ccc(F)c(F)c3)nnc2C(F)(F)F)cc1	-8.95*	i	i	-18.4	i	29.0%*	i	38.5%*
Cc1cccc2sc(NNC(=O)c3ccc(S(=O)(=O)N4CC(C)CC(C)C4)cc3)nc12 (configuration not stated)	i	i	6*	-4.5	i	i	i	i
CC1CN(C(=O)N2c3ccccc3Sc3ccccc32)C(C)CC1=O (configuration not stated)	-8.13*	i	i	5.3*	i	30.0%*	i	29.0%*
COc1ccc(-c2csc(Nc3ccc(S(=O)(=O)Nc4cc(C)on4)cc3)n2)cc1C	-8.74*	i	i	-38.4	i	55.5%*	i	i
Cc1cc(C)c(OCC(=O)NCC(C)(C)N2CCOCC2)c(C)c1	i	i	i	-16.9	i	.	.	.
CC1CCC(NC(=O)CCN2C(=O)C3C4C=CC(C4)C3C2=O)CC1 (configuration not stated)	i	i	i	-7.8	i	.	.	.
N#C/C(=C\c1ccc(Sc2nc3ccccc3[nH]2)o1)c1ccccc1	i	i	13*	-6.1	i	i	i	i
CCn1cc(/C=N/N=C2\CCC3C4CCc5cc(O)ccc5C4CC[C@]23C)c(C)n1 (some centres not stated)	i	i	i	-7.8	i	i	i	i
CC(=O)NC(CC(=O)OCC(=O)N1CCc2ccccc21)c1ccccc1 (configuration not stated)	i	i	i	-5.5	i	.	.	.
Cc1ccc(S(=O)(=O)c2cccc(S(=O)(=O)N3CCCC3)c2)cc1S(=O)(=O)N1CCCC1	-15.8*	i	i	-7.9	i	31.5%*	i	26.0%*
Cc1ccc(-c2nnc(SCC(=O)NCCN3C(=O)CSC3=O)n2C)cc1	.	.	.	.	i	.	.	.
O=C(COC(=O)c1c2c(nc3ccccc13)CCCC2)Nc1ccc2c(c1)OCO2	-12.4*	i	i	-31.3	i	48.0%*	i	i
COc1ccc(C)cc1NC(=O)CN(Cc1nnc(-c2ccc(Cl)cc2)o1)C1CCCC1	-12.4*	i	i	-18.2	i	36.0%*	i	32.5%*
O=C(COC(=O)c1ccc(Cl)nc1)NCCc1ccc(F)cc1	.	.	.	.	i	.	.	.
SMILES	KCNK9 block	KCNQ1 pot	KCNQ1 block	hERG protect	KCNK3 block	KCNK9 inh conf	Kir21 sel	KCNK9 uninduced
Cc1cnc(C(=O)OCC(=O)Nc2c(Cl)cc(Cl)cc2Cl)cn1	.	.	.	.	i	.	.	.
CCOc1ccc(NS(=O)(=O)c2ccc(C(=O)N3CCN(C(C)=O)CC3)cc2)cc1	i	i	i	-7.2	i	.	.	.
CCN(CC)S(=O)(=O)c1ccc2c(c1)c(=O)c(C(=O)NCCc1ccccc1)cn2C	i	i	i	-3.1	i	.	.	.
CS(=O)(=O)Nc1ccc(C2=NN(S(=O)(=O)c3ccc(F)cc3)C(c3ccco3)C2)cc1 (configuration not stated)	-10.4*	i	i	-12.6	i	38.0%*	i	i
O=C(NCCN1C(=O)S/C(=C\c2ccc(OC(F)F)cc2)C1=O)C1=COCCO1	i	i	i	-8.6	i	i	i	i
Brc1ccc(CSc2nnc(-c3ccccn3)n2Cc2ccco2)cc1	-16.3*	i	i	-15.6	i	43.5%*	i	41.0%*
Cc1nc(N2CCOCC2)sc1C=O	i	i	i	-8.7	i	.	.	.
CCCOc1ccc(C(=O)NNC(=O)CCNC(=O)c2ccco2)cc1OC	i	i	i	-4.1	i	.	.	.
O=C(/C=C/c1ccccc1)NC(NC(=S)Nc1cccc(Cl)c1)C(Cl)(Cl)Cl (configuration not stated)	i	i	i	-12.3	i	.	.	.
Cc1ccc(C(=O)OCC(=O)N2C(C)CCCC2C)cc1S(=O)(=O)N1CCCCC1 (configuration not stated)	i	i	i	-9.2	i	.	.	.
COc1ccc(OC)c(Nc2ncnc3sc(-c4ccccc4)cc23)c1	-10.9*	i	i	-8.6	i	i	i	31.5%*
COc1ccc(CNCC(O)(c2ccccc2)c2ccc(F)cc2)cc1 (configuration not stated)	i	i	i	-11.5	i	.	.	.
O=C(O)c1cc([N+](=O)[O-])ccc1NCc1ccccc1	i	i	i	-2.9	i	.	.	.
Cc1ccc(C(=O)N2N=C(c3ccccc3)CC2(O)C(F)(F)F)o1 (configuration not stated)	-11*	i	i	-12.7	i	55.0%*	i	31.5%*
CCn1c(SCC(=O)c2ccc(Cl)cc2)nnc1-c1cccs1	i	i	i	-3.5	i	.	.	.
O=C(O)c1ccccc1N/N=C/c1cc(Br)cc(Br)c1O	i	i	6*	-13.0	i	i	i	i
Cc1ccnc(NC(=S)N2CCN(c3cccc(C(F)(F)F)c3)CC2)c1	i	i	i	-15.6	i	i	i	i
